Key:
GL261 cells [1] = assay: Cytotoxicity, CCK-8; format: cell-based, mouse; details: GL261, 24 h, n = 5
Outline: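 GL261 cells were exposed to test compound for 24 h, then incubated 20 min in medium containing 10% CCK-8. Absorbance was read at 450 nm. For the +L arm, the zero-concentration point is cells receiving laser without compound. n = 5.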

PTP1B = assay: In vitro PTP1B proteolysis; format: cell-based, mouse; details: IFN-γ-treated GL261 cells, Western blot
[2] = system: intratumoral CD8+ T cells; assay: Exhaustion markers PD-1 and Tim3 in tumor-derived T cells; format: cell-based, mouse; details: for Tim3 expression (Tim3-positive cells) / PD-1 expression (PD-1-positive cells): 5 μmol/L, 48 h, n = 3, mean ± SD; for Tim3 expression (Tim3-positive cells): untreated 65.6 ± 4.84%; for PD-1 expression (PD-1-positive cells): untreated 69.6 ± 6.46%; for PD-1 and Tim3 levels: 24 h, no significant differences between the two groups
[3] = Hydrodynamic size by dynamic light scattering; format: physicochemical; details: DLS, aqueous condition (saline, 1 mg/mL), mean ± SD, n = 5
Outline: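 Nanoassemblies formed spontaneously in aqueous medium without carrier. They were dispersed at 1 mg/mL in saline and sized by dynamic light scattering (hydrodynamic diameter). Morphology was checked by TEM.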

[4] = Drug loading capacity calculated from molecular weights; format: physicochemical
Outline: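 Loading was calculated as (PROTAC MW 1411.59 + VPF MW 702.81) divided by the MW of the whole prodrug conjugate (2595.98). The cathepsin B-cleavable RRK peptide (464.61) is excluded from the numerator.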

Cat B = assay: Target enzyme-specific cleavage, HPLC; format: in vitro ADME; details: pH 5.5 MES buffer, 37 °C, 10 μg/mL Cat B
Outline: (§1)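 The self-assembled nanoparticle was incubated at 37 °C in pH 5.5 MES buffer with 10 μg/mL of a single protease: Cat B, Cat D, Cat E, Cat L, caspase-3 or MMP-9. Cat B was also tested in the presence of its irreversible inhibitor Z-FA-FMK. Parent conjugate and cleavage products were followed by HPLC.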

Cat D = assay: Enzyme cleavage, HPLC; format: in vitro ADME; details: pH 5.5 MES buffer, 37 °C, 10 μg/mL enzyme
Outline: as §1

Cat E = assay: Enzyme cleavage, HPLC; format: in vitro ADME; details: pH 5.5 MES buffer, 37 °C, 10 μg/mL enzyme
Outline: as §1

Cat L = assay: Enzyme cleavage, HPLC; format: in vitro ADME; details: pH 5.5 MES buffer, 37 °C, 10 μg/mL enzyme
Outline: as §1

caspase-3 = assay: Enzyme cleavage, HPLC; format: in vitro ADME; details: pH 5.5 MES buffer, 37 °C, 10 μg/mL enzyme
Outline: as §1

MMP-9 = assay: Enzyme cleavage, HPLC; format: in vitro ADME; details: pH 5.5 MES buffer, 37 °C, 10 μg/mL enzyme
Outline: as §1

GL261 cells [5] = assay: Intracellular ROS generation, DCFH-DA; format: cell-based, mouse; details: GL261, 5 μmol/L 24 h, n = 3
Outline: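 GL261 cells were treated 24 h at 5 μmol/L, then loaded with DCFH-DA for 30 min before irradiation (40 mW, 500 s) or no irradiation. Intracellular DCF fluorescence was the read-out. n = 3.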

GL261 cells [6] = assay: Coculture assay, lysis of GL261 cells by T cells; format: cell-based, mouse; details: T cells treated 5 μmol/L 48 h, coculture 1 h, CCK-8, n = 3
Outline: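 Intratumoral CD8+ T cells were isolated with CD8 microbeads from subcutaneous GL261 flank tumours in C57BL/6 mice and kept in RPMI1640 with 10% FBS at 37 °C, 5% CO2. They were stained with Far red CFSE and treated 48 h at 5 μmol/L. They were then cocultured 1 h with green CFSE-labelled GL261 cells. GL261 viability was measured by CCK-8.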

intratumoral T cells = assay: Extracellular IFN-γ release from tumor-derived T cells; format: cell-based, mouse; details: n = 3
GL261 tumor [7] = assay: Therapeutic efficacy in subcutaneous GL261 GBM model; format: in vivo, C57BL/6 mice; details: subcutaneous GL261, i.v. 3 mg/kg VPF equivalent, +L
GL261 tumor [8] = assay: Immune cell analysis of tumor tissues, flow cytometry; format: in vivo, C57BL/6 mice; details: for apoptosis rate of T cells within tumor tissues vs saline group: CD8+Annexin V+, +L groups
Outline: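 Female C57BL/6 mice (6 weeks) bore left-flank tumours from 5 × 10^6 subcutaneous GL261 cells. Treatment was i.v. at 3 mg/kg VPF equivalent; +L groups received 671 nm laser, 100 mW, 15 min, 3 h post-injection. On Day 3, tumours were enzymatically dissociated, Fc-blocked 5 min and antibody-stained 45 min. Flow cytometry gated CD45+CD3+CD8+ cytotoxic T cells and CD8+Annexin V+ damaged T cells. n = 5.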

[9] = Brain accumulation in orthotopic GBM model, NIRF imaging; format: in vivo, BALB/c-nu mice; details: for time of peak accumulation in brain: orthotopic GL261, i.v., NIRF imaging
Outline: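 Orthotopic model: 1 × 10^5 GL261 cells in saline were injected stereotactically into the brains of BALB/c-nu mice (2.0 mm lateral, 0.5 mm anterior to bregma, 3.0 mm depth, 1 μL/min). Test compound or VPF was given i.v. at an equivalent 3 mg/kg VPF content. Brain accumulation was followed by whole-body NIRF imaging, with ex vivo NIRF imaging of GBM tissue at 6 h.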

[10] = absence of laser irradiation (-L)

For Cc1cc(-c2c3ccccc3c(Br)c3sc(C)c(C)c23)cc(C)c1O[C@H](Cc1ccccc1)C(=O)O [ertiprotafib, reference compound], the cytotoxicity (GL261 cells [1]; CCK-8, without laser (-L)) was “minimum GBM cell death”, the PTP1B levels (PTP1B; pERK and pAKT decreased) was “no changes in PTP1B levels” and the “Tim3 expression (Tim3-positive cells)” value [2] was 47.53 ± 3.11%. For the same compound, the “PD-1 expression (PD-1-positive cells)” value [2] was 57.43 ± 5.29% and the “PD-1 and Tim3 levels” value [2] was “lower PD-1 and Tim3 levels compared to untreated cells”.
With VPF–KALAPYIPRRK–ertiprotafib [PNPTP1B] the “average diameter (hydrodynamic size)” value [3] was 87.79 ± 1.25 nm, the “drug loading capacity, PROTAC share” value [4] was 54.4% and the “drug loading capacity, VPF share” value [4] was 34.2%. For the same compound, the “time to complete cleavage into PROTAC and VPF–K” value (Cat B) was ≤ 1 h, the “stability with Cat D” value (Cat D) was “stable” and the “stability with Cat E” value (Cat E) was “stable”. For the same compound, the “stability with Cat L” value (Cat L) was “stable”, the “stability with caspase-3” value (caspase-3) was “stable” and the “stability with MMP-9” value (MMP-9) was “stable”. The cytotoxicity (GL261 cells [1]; CCK-8, with laser irradiation (+L)) was “even more potent tumor-killing effect”, the cytotoxicity (GL261 cells [1]; CCK-8, without laser (-L)) was “significantly greater cytotoxicity than ertiprotafib” and the “PTP1B and related downstream proteins (pERK, pAKT) levels” value (PTP1B; 5 μmol/L, 24 h) was “fully restored to levels similar to those in IFN-γ-untreated cells”. For the same compound, the “intracellular ROS generation” value (GL261 cells [5]; [10]) was “no ROS generation was detected”, the “intracellular ROS generation” value (GL261 cells [5]; laser 40 mW 500 s (+L)) was “nearly identical” and the “Tim3 expression (Tim3-positive cells)” value [2] was 30.2 ± 4.33%. The “PD-1 expression (PD-1-positive cells)” value [2] was 42.47 ± 6.41%, the “PD-1 and Tim3 levels” value [2] was “lower PD-1 and Tim3 levels compared to untreated cells” and the “GL261 cell lysis by cocultured T cells” value (GL261 cells [6]) was “significantly increased”. For the same compound, the “extracellular release of IFN-γ” value (intratumoral T cells) was “higher quantity”, the “time to complete regression in all mice” value (GL261 tumor [7]) was ≤ 8 days and the “apoptosis rate of T cells within tumor tissues vs saline group” value (GL261 tumor [8]) was “no significant differences”. The “increase in cytotoxic T cells in tumor tissues, (+L) relative to (-L) group” value (GL261 tumor [8]; CD45+CD3+CD8+, Day 3, n = 5) was 1.2 fold, the “brain fluorescence intensity relative to VPF” value ([9]; orthotopic GL261, i.v. 3 mg/kg VPF equivalent, 6 h post-injection, NIRF, n = 3) was 2.16 fold and the “time of peak accumulation in brain” value [9] was 6 h.
In the case of verteporfin [VPF, reference compound], the “intracellular ROS generation” value (GL261 cells [5]; [10]) is reported as “no ROS generation was detected”, the “intracellular ROS generation” value (GL261 cells [5]; laser 40 mW 500 s (+L)) is reported as “nearly identical” and the “apoptosis rate of T cells within tumor tissues vs saline group” value (GL261 tumor [8]) is reported as “no significant differences”. For the same compound, the “time of peak accumulation in brain” value [9] was 6 h.

Reference: article PMC12491721 (Acta Pharmaceutica Sinica. B, 2025)
